Only some compounds are listed: those with a hit (about 4% of all), similar ones and a draw of the others.
Pf gametocyte: inhibitors of late stage P. falciparum gametocyte viability. P. falciparum stage V gametocytes, ATP luminescence, 24 h. inhibition, % at 10.9 µM. 150,000 tested, 0.065% active. AID 743093;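 active = inhibition above the mean plus 3 SD of compounds within the control limits, set per campaign, cut at about 38% in these data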;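 also: 0% = DMSO wells and 100% = medium only without gametocytes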
KCC2 mod: KCC2 (human) Cl- transport modulation; AID 1456; B-score of Tl+ flux slope (higher = more flux/activation; lower = inhibition) at 10 µM; KCC2 cells, thallium flux FluoZin-2 fluorescence; 190,000 tested, 2.2% active;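 active = thallium flux slope and its plate-corrected score both differing from the plate sample mean at a set confidence after two filtering rounds, in either direction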;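 also: slope of fluorescence scaled to starting intensity during 10 to 20 s after thallium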
MT stabilizer: microtubule stabilizers in HeLa cells; HeLa tubulin immunostaining HCS, 24 h; share of cells brighter than vehicle mean+2SD; 200,000 tested, 0.83% active; % tubulin-high responders, % at 10 µM;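 active = plate Z-score above 3 for both tubulin-high and condensed-nucleus cell shares, with cell loss under 80%, at 10 µM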;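 also: anti alpha tubulin signal scored within the nucleus-defined area of each cell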
WT yeast gro inh: growth inhibition of WT yeast, mitochondrial fusion screen; inhibition, % at 10 µM; 190,000 tested, 2.1% active; AID 1362; mitochondrial fusion phenotypic screen, WT strain; in the data active = inhibition above about 58%; tested in S. cerevisiae
b-catenin transl: alters nuclear translocation of beta-catenin in HeLa cells; immunofluorescence imaging; nuclear translocation activity, % at 5 µM; 190,000 tested, 0.3% active;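 active = nuclear translocation activity above 50% at 5 µM, with a well cell count of 50 or more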;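 also: per-cell ratio of nuclear to cytoplasmic median beta-catenin stain intensity; plate controls were DMSO negative control for no effect and GSK-3 inhibitor IX positive control for full effect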
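Technique: fluorescence imaging of beta-catenin antibody stain plus DAPI / Material: human HeLa cell line / Incubation: compound treatment 24 h, 37°C, 5% CO2 / Read-out basis: % activation of per-cell nuclear versus cytoplasmic median beta-catenin signal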
* marks the source's active call; other numbers are inactive results; / = no result shown.

SMILES	Pf gametocyte	KCC2 mod	MT stabilizer	WT yeast gro inh	b-catenin transl
O=S(=O)(NCC(Nc1ccc(Cl)cc1)c1ccccc1)c1ccc(Cl)cc1 (stereo unspecified)	-6.6	0.000157	4.0	74.1*	-4.0
Cc1ccc(S(=O)(=O)NC(CC(C)C)C(=O)NCc2ccco2)cc1 (stereo unspecified)	/	/	1.5	13.0	/
O=C(Nc1ccccc1)Nc1ncc([N+](=O)[O-])s1	/	-1.39	3.1	69.7*	0.3
Cc1ccc(-c2ncccc2OC(=O)C23CC4CC(CC(C4)C2)C3)cc1	/	-0.047	2.1	72.8*	-2.4
Cc1nc2c3cc(F)ccc3n(CCN3CCCCC3)c2s1	/	0.473	14.5*	12.7	49.1
COc1cccc(OC)c1-c1nn2c(-c3cc(-c4ccccc4)n[nH]3)nnc2s1	-8.8	0.33	40.2*	-3.8	37.2
CC(NS(=O)(=O)c1ccc(Br)cc1)C(N)=O (stereo unspecified)	-6.2	0.829	4.5	65.8*	-1.4
O=C(Nc1ccc(Cl)cc1)NC1CCCc2ccccc21 (stereo unspecified)	-6.0	0.712	30.0*	-28.5	/
S=C1NCCc2ccc(Cl)cc2C1c1ccccc1 (stereo unspecified)	/	-0.177	1.8	70.8*	1.4
COc1cc(CN(CCN(C)C)Cc2ccccc2)ccc1OCc1ccccc1	11.2	/	/	/	/
CCCCC1=NN(C(=O)c2ccco2)C(O)(C(F)(F)F)C1 (stereo unspecified)	-23.3	-0.105	15.1*	7.2	13.2
O=C(Nc1cc(Cl)ccc1Oc1ccccc1)c1ccc(F)cc1	6.2	0.403	4.1	65.9*	0.7
COc1ccc(CC(=O)NCC2CCCN(Cc3ccccc3Cl)C2)cc1 (stereo unspecified)	1.4	/	/	/	/
Cc1ccc(OCC(=O)N/N=C\c2c(C)n(C)c3ccccc23)c([N+](=O)[O-])c1	/	0.646	46.6*	26.7	2.8
OCCCNC(=S)Nc1ccc(Oc2ccccc2)cc1	/	-1.09	2.3	-1.2	/
CCNC(=S)NNC(=O)c1ccccc1OC(F)F	/	1.45	2.2	-12.6	1.7
S=c1[nH]nc(-c2ccccn2)n1/N=C/c1ccc(Cl)cc1	6.3	2.56	/	/	-5.7
O=C(COC(=O)c1ccc(Cl)nc1)NCCC1=CCCCC1	2.9	0.468	4.6	-14.0	-2.5
N/C(=N\OC(=O)CSc1ccccc1)c1ccc([N+](=O)[O-])cc1	6.0	-0.0909	2.2	45.0	0.4
Cc1ccccc1N1CCN(c2ncnc3scc(-c4cccs4)c23)CC1	-11.5	/	4.9	64.8*	4.2
O=C1/C(=C/c2cccnc2)CCC/C1=C\c1cccnc1	7.6	-0.137	29.3*	27.7	-2.5
O=C(COC(=O)/C=C/c1ccccc1)Nc1cc(C(F)(F)F)ccc1N1CCOCC1	/	0.968	3.4	12.2	2.2
Cc1ccc(NC(=O)Cc2ncc(C(F)(F)F)cc2Cl)cc1Cl	-25.9	0.00696	0.8	11.9	-0.5
O=C(O)c1ccccc1C(=O)NNc1ccc(Cl)cc1	/	/	0.7	72.0*	/
Cc1ccc(NC(=O)c2cc(C)n(-c3cccc(C)c3)c2C)cc1	17.2	-0.242	1.8	61.6*	/
SMILES	Pf gametocyte	KCC2 mod	MT stabilizer	WT yeast gro inh	b-catenin transl
C(=C\c1ccccc1)/CSc1nnc(-c2cnccn2)n1Cc1ccco1	/	/	4.7	6.4	56.4*
Cc1cc(C)cc(-n2ccnc2SCC(=O)O)c1	-23.6	0.0118	3.4	-10.7	2.7
CC(=O)Nc1ccc(N=Nc2c(C)[nH]n(C(N)=S)c2=O)cc1	10.7	0.121	3.5	2.6	0.7
CCC(=O)N1CCN(c2ccccc2NC(=O)COc2cc(C)ccc2C(C)C)CC1	15.0	-0.716	3.1	67.3*	0.2
CCCC(C(=O)NCCC(C)C)N(Cc1ccccc1)C(=O)c1snc(C(N)=O)c1N (stereo unspecified)	0.7	/	/	/	/
C=CCSC1=N/C(=C\c2cc(OCC)c(OC(C)=O)c([N+](=O)[O-])c2)C(=O)S1	-9.2	0.835	1.2	34.7	-1.8
O=C(/C=C/c1c(Cl)cccc1Cl)NCCCn1ccnc1	11.2	/	/	/	/
O=C(N/N=C/c1ccc(O)cc1)c1[nH]c2ccc(Br)cc2c1-c1ccccc1	0.3	0.268	14.7	-0.1	39.6
CCOc1cc(C(=O)NC(=S)Nc2ccc(Cl)c(C(=O)O)c2)cc(OCC)c1OCC	7.8	-1.04	/	/	-4.0
CCCN1CCN(c2ncnc3scc(C4COc5ccccc5O4)c23)CC1 (stereo unspecified)	12.2	-1.07	3.2	58.4*	-0.4
C/C(Cc1ccccc1)=N\NC(=O)c1ccc(F)cc1	1.4	-0.863	5.1	-11.0	-1.4
Cc1ccc(S(=O)(=O)/N=C2/NC(=O)/C(=C/c3ccccc3)S2)cc1	5.8	1.07	2.7	-37.0	0.1
COC(=O)c1c(NC(=O)Cc2cccs2)sc2c1CCC(C)C2 (stereo unspecified)	/	/	4.2	24.9	-2.5
Fc1ccc(COc2ccccc2C(=S)N2CCCC2)cc1	-8.0	-0.354	2.6	27.4	0.3
CC1=NN(S(=O)(=O)c2ccc(Cl)cc2Cl)C(=O)c2ccccc2O1	2.2	/	/	/	-1.1
COc1cc2cc(CCO)oc(=O)c2cc1OC	26.3	/	/	/	/
O=C(c1ccc(Br)o1)N(Cc1ccccc1)Cc1ccccc1	/	-1.29	2.6	78.8*	/
O=C(CN1CCN(c2ccc(O)cc2)CC1)Nc1cc([N+](=O)[O-])ccc1Cl	-15.3	-0.349	5.0	2.0	-0.6
Clc1ccc(C2=Nn3c(nnc3-c3cc(-c4ccccc4)n[nH]3)SC2)cc1	31.8	/	4.9	96.5*	0.1
C/C(=N\NC(=O)NC1CCCCC1)c1ccco1	3.5	1.2	2.5	-14.6	/
Cc1cccc(OCC(=O)NNC(=O)C2CCCCC2C(=O)O)c1 (stereo unspecified)	-12.2	0.392	2.5	-11.5	/
Cc1ccc(S(=O)(=O)CC(=O)Nc2nc(-c3ccccc3)cs2)cc1	18.3	/	1.2	60.6*	/
Cc1nn(-c2ccccc2)c(N)c1N=Nc1ccc2ccccc2c1	-22.9	0.059	2.5	70.1*	-3.4
N#Cc1c(NC(=O)/C=C/c2ccco2)sc2c1CCCC2	3.0	0.156	5.2	-4.7	106.5*
C#CCOC(=O)Nc1cccn(Cc2c(Cl)cccc2Cl)c1=O	8.7	/	51.4*	9.9	5.7
N#C/C(=N\Nc1cccc([N+](=O)[O-])c1)C(=O)c1ccc(Br)cc1	-15.9	-6.8*	5.6	67.1*	-2.2
O=C(NC(=S)N1CCc2ccccc21)c1ccccc1	/	51.4*	8.3	22.5	0.6
CN1CCN(CC(=O)c2cc(C(C)(C)C)c(O)c(C(C)(C)C)c2)CC1	-4.5	/	/	/	/
CC1CCN(CCn2c(=S)[nH]c3ncccc3c2=O)CC1	/	/	3.1	/	/
